Assay results gathered from unrelated publications.
Compare with care: the assays were run in different laboratories.
AXL: Tyrosine-protein kinase receptor UFO (AXL, Homo sapiens, UniProt P30530)
ADORA1: Adenosine receptor A1 (ADORA1, Homo sapiens, UniProt P30542)
RPS6KB2: Ribosomal protein S6 kinase beta-2 (RPS6KB2, Homo sapiens, UniProt Q9UBS0)

| SMILES | target | assay | test system | conditions | endpoint | result |
| --- | --- | --- | --- | --- | --- | --- |
| CC(C)C[C@H](NC(=O)CNC(=O)[C@H](Cc1ccc(O)cc1)NC(=O)[C@H](CO)NC(=O)[C@H](Cc1c[nH]c2ccccc12)NC(=O)[C@H](Cc1c[nH]cn1)NC(=O)[C@@H]1CCC(=O)N1)C(=O)N[C@@H](CCCNC(=N)N)C(=O)N1CCC[C@H]1C(=O)NCC(N)=O | Gonadotropin-releasing hormone receptor (GNRHR, Homo sapiens, UniProt P30968) | inositol phosphate, agonist, TR-FRET | HEK-293T | 1 h | Emax | 100% |
| C#Cc1cnc(Nc2ccc(CO)cc2)nc1Nc1ccccc1C(=O)NC | AXL | enzyme activity, inhibitor | – | 1 µM | remaining activity | 1.65% |
| CCN1/C(=C/C(C)=O)Sc2ccc(F)cc21 | ADORA1 | ligand displacement, radioligand | – | 10 µM | inhibition | 2.48% |
| CCCCC(=O)Nc1ccc(-c2ccc3ncn(CCC)c(=O)c3c2)cn1 | Serine/threonine-protein kinase 32A (STK32A, Homo sapiens, UniProt Q8WU08) | binding, competition with immobilised ligand | – | 0.5 µM | remaining binding | 86% |
| COc1nc(-c2cccc(-c3ccccc3)c2C)ccc1CNCCNC(=O)CCCCCCCCCCC(=O)N1CCN(CCNC(=O)c2cc3c(=O)n4cccc(C)c4nc3n(CCc3cccs3)c2=N)CC1 | Programmed cell death 1 ligand 1 (CD274, Homo sapiens, UniProt Q9NZQ7) | protein level, degrader, western blot | HL-60 | 1 µM | Dmax | 53.9% |
| C#Cc1cc(-c2cc(Nc3nc(N[C@@H](C)c4ccc(F)cn4)ncc3Cl)n[nH]2)ccc1C=O | RAC-gamma serine/threonine-protein kinase (AKT3, Homo sapiens, UniProt Q9Y243) | enzyme activity, inhibitor | – | 0.2 µM | inhibition | 17.4% |
| Cc1cc(F)cc2c(CCC(=O)N[C@@H]3C(=O)NC[C@H]3O)c(-c3ccc(F)cc3)[nH]c12 | ADORA1 | cell-free assay | – | 10 µM | inhibition | 4% |
| NC/C(=C\F)COc1cccc(Cn2c(=S)[nH]c(=O)c3[nH]cnc32)c1 | ADORA1 | ligand displacement, radioligand | – | 10 µM | inhibition | < 50% |
| Cc1cc(O)c(-c2ccc([C@@H](C)CN(C)C)cc2)c2c1[nH]c(=O)c1sccc12 | RPS6KB2 | enzyme activity, inhibitor | – | 0.1 µM | inhibition | -3.41% |
| C1=C/COCc2cc(ccc2OCCN2CCCC2)Nc2nccc(n2)-c2cccc(c2)COC/1 | Ephrin type-A receptor 4 (EPHA4, Homo sapiens, UniProt P54764) | binding | – | 0.1 µM | remaining binding | 100% |
| CS(=O)(=NC#N)c1ccccc1Nc1nc(Nc2ccnc(CO)c2)ncc1Cl (stereo not drawn) | AXL | enzyme activity, inhibitor | – | 1 µM | remaining activity | 14.7% |
| COc1ccc2oc(-c3ccc4nc(N)oc4c3)c/c(=N\c3ccccc3NC(=O)CCN)c2c1 | RPS6KB2 | binding | – | 1 µM | remaining binding | 93% |
